What was measured:
HEK-293T [1] = assay: Cytotoxicity against HEK293T cells at 25 to 50 uM after 24 hrs by LDH assay; conditions: human
HEK-293T [2] = assay: Cytotoxicity against HEK293T cells up to 50 uM after 16 hrs by Celltiter-Glo luminescence assay; format: cell-based; conditions: human
In short: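 HEK-293T cells exposed for 16 hrs to varying concentrations of stimulator before toxicity was assessed.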

20S proteasome = assay: Stimulation of human 20S proteasome using 11 amino acid FRET peptide as substrate measured every 2 mins over 1 hr by FRET assay; format: protein-complex assay
In short: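 Purified human 20S core particle is incubated with an 11-residue reporter peptide carrying a FRET pair, with or without stimulator. The peptide hydrolysis rate is calculated and expressed as percent increase over the basal (unstimulated) rate. EC50 comes from concentration-response curves.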

[3] = molecular target: 20S proteasome (Homo sapiens) (UniProt P49721+P20618+P28074+P28062+P28065+P28072+P25786+P25787+P25788+P25789+P28066+P60900+O14818+Q8TAA3+P40306+A5LHX3+P49720+P28070+Q99436); assay: Stimulation of human 20S proteasome at EC50 using 11 amino acid FRET peptide as substrate measured every 2 mins over 1 hr by FRET assay relative to control; format: protein-complex assay
In short: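 Purified human 20S core particle incubated with an 11-residue reporter peptide carrying a FRET pair. Hydrolysis rate of the peptide is calculated with and without stimulator and expressed as percent increase over basal hydrolysis.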

[4] = Solubility of the compound in DMSO; format: physicochemical

Row | SMILES | Activity (HEK-293T [1]) | Activity (HEK-293T [2]) | EC50 (20S proteasome) | Activity [3] | solubility [4]
1 | CCCCCCCC/C=C\CCCCCCCC(=O)Nc1ccc(O)cc1 | Non-Toxic | Non-Toxic | 35 µM | 400% | –
2 | CCCCCCCC/C=C\CCCCC/C=C/C(=O)O | – | – | – | – | Insoluble
3 | CCCCCCCC/C=C\CCCCC/C=C/C(=O)Nc1ccc(O)cc1 | Non-Toxic | Non-Toxic | 24 µM | 500% | –
4 | CCCCCC/C=C\CCCCC/C=C/C(=O)O | – | – | – | – | Insoluble
5 | CCCCC/C=C\C/C=C\C/C=C\C/C=C\CCCC(=O)Nc1ccc(O)cc1 | Non-Toxic | Toxic | 28 µM | 1000% | –
